Assay outcomes: PubChem, several laboratories
Rows were chosen to be rich in hits. Some 3.4% of all compounds tested hit in one or more screens of this group.
ANO1 activ: TMEM16A chloride channel activators or potentiators, primary screen, cell-based, HTS; Anoctamin-1 (Mus musculus), Q8BHY3; HEK293 TMEM16A/YFP-H148Q/I152L, iodide quench fluorescence; stronger effect = lower value; B-score at 10 µM; actives 0.3% (n = 340,000);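 active means fluorescence-ratio B-score plate-corrected deviation score at least 3 library SD below zero, with starting fluorescence score within 5 deviations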;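 further: channel opened by trigger with iodide after compound preincubation; score built on the fluorescence ratio of max minus min over baseline; more negative score means more quench and so TMEM16A activation or potentiation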
Target sequence (Q8BHY3 whole entry, looked up): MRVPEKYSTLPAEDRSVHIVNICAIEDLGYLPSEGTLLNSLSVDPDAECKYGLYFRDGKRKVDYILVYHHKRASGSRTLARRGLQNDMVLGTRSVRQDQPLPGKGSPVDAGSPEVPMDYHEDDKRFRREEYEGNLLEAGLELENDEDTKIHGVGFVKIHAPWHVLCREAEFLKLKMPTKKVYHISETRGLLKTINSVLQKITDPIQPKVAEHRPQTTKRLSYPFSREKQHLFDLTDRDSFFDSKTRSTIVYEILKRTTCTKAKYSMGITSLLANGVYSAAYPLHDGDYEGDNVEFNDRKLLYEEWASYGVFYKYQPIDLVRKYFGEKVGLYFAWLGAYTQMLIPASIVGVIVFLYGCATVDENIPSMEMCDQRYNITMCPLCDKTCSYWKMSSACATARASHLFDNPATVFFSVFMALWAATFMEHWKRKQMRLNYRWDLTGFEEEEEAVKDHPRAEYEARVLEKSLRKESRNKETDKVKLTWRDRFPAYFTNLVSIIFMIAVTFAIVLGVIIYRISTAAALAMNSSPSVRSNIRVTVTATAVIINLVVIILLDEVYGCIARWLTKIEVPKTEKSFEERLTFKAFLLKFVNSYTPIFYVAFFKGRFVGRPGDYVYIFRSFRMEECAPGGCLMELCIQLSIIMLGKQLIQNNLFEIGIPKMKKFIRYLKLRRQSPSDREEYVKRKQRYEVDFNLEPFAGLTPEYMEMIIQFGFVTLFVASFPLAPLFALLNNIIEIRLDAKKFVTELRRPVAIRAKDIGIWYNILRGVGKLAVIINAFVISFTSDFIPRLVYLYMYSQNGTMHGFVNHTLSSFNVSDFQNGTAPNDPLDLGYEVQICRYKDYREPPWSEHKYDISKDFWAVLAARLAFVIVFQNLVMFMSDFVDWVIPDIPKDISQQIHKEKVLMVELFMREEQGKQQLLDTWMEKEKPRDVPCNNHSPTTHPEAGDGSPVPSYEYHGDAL
HTR2A ag: mouse Htr2a agonists via beta-arrestin recruitment, primary screen, cell-based, luminescence; actives 0.66% (n = 360,000); CHO-K1 mHTR2A beta-arrestin complementation; percent of 30 µM serotonin response; 5-hydroxytryptamine receptor 2A (Mus musculus), P35363; activation, % at 7.6 µM;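 active means activation above a run cutoff, the mean activation of all tested compounds plus 3 SD, cut at about 14% in these data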;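 further: 0% = plate median of compound wells and 100% = 30 µM serotonin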
MC4R barr agon: MC4R agonists recruiting beta-arrestin, primary screen, cell-based, luminescence, agonist arm of biased-ligand search. Melanocortin receptor 4 (Homo sapiens), P32245. actives 0.98% (n = 360,000). U2OS MC4R beta-arrestin complementation; percent of melanotan II response, DMSO zero. activation, % at 8.9 µM;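 active means activation above a per-plate cutoff, the mean activation of sample wells on that plate plus 3 SD, cut at about 8% in these data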
TMEM16A inh: TMEM16A chloride channel inhibitors, primary screen, cell-based, HTS; Anoctamin-1 (Mus musculus), Q8BHY3; HEK293 TMEM16A/YFP iodide influx fluorescence, ionomycin; normalized B-score (activity score, 25-100; higher = stronger inhibition) at 10 µM; actives 1.2% (n = 310,000); AID 588511, 2011;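 active means ratio plate-corrected score three or more library SD toward inhibition, starting fluorescence score within five deviations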;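 further: score derived from kinetic fluorescence span divided by baseline fluorescence per well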
MIN6 prolif: inducers of MIN6 beta-cell proliferation, primary screen, ATP luminescence, uHTS. AID 2380, 2010. MIN6 cells proliferation, ATPlite luminescence, 48 h; cells starved in 0.2% serum; 100% = growth in 10% serum. proliferation, % at 10 µM. actives 0.29% (n = 330,000);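 active means compounds whose signal lies at least 3.5 SD above the mean of all wells on their plate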;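 further: 0% = DMSO-treated cells in low-serum medium and 100% = 10% serum control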
MC4R antagonist: MC4R antagonists of cAMP signaling, primary screen, cell-based, TR-FRET, antagonist arm of biased-ligand search | actives 0.48% (n = 360,000) | inhibition, % at 6.5 µM | MC4R-expressing cells, MTII-stimulated cAMP, LANCE TR-FRET;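 active means inhibition above its plate's cutoff, the mean of tested wells on that plate plus 3 SD, cut at about 29% in these data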;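 further: 0% = Melanotan II alone and 100% = Melanotan II plus saturating MCL0020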
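Assay system: U2OS-MC4R stable cell line; Also added: Melanotan II; Technique: Eu-cAMP/anti-cAMP TR-FRET, emission 671 nm; Times: 30-min compound, 1-h challenge, 1-h detection, room temperature.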
The depositor's hits bear a star; i = inactive; . = no result shown.

SMILES | ANO1 activ | HTR2A ag | MC4R barr agon | TMEM16A inh | MIN6 prolif | MC4R antagonist
CC1=CC2=NC(=O)/C(=C\c3cccn3CCOc3cccc(C)c3)C(=N)N2O1 | i | 1 | -1 | i | -3 | -1
CCOc1ccccc1NC(=O)C(NCCN(C)C)c1ccccc1 (stereo unspecified) | i | -1 | 1 | i | -2 | 4
O=[N+]([O-])c1ccc(NC(=S)NCCc2ccc(Cl)cc2)cc1 | i | -9 | 2 | 100* | -7 | 8
COc1cc(C=C(c2nc3ccccc3s2)c2nc3ccccc3s2)ccc1O | -6.7* | -8 | -3 | i | -6 | -7
Cc1ccc(C(=O)NNC(=O)Cc2nc3nc(C)cc(C)n3n2)cc1 | i | 6 | 0 | i | -2 | 2
Cc1ccc(N2CC(C(=O)Nc3ccc(S(=O)(=O)N4CCOCC4)cc3)CC2=O)cc1 (stereo unspecified) | i | 1 | -1 | i | 0 | 10
Oc1ccccc1Nc1nc(NCc2ccccc2)c2ccccc2n1 | i | -3 | 4 | 100* | -7 | 0
COc1cccc(OC)c1C(=O)NNC(=O)c1cccc(COc2ccc3c(c2)CCC3)c1 | i | -4 | 2 | 25* | -1 | 6
O=C(NCC1COc2ccccc2O1)c1ccc(Br)s1 (stereo unspecified) | i | -5 | -3 | i | -2 | 12
COC(=O)C1CCCCN1C(=O)c1cc(COc2cccc3cnccc23)on1 (stereo unspecified) | i | 12 | -1 | 25* | -7 | 6
COc1cccc(Oc2ccc(N/C=C/C(=O)C(C)(C)C)cc2)c1 | i | 5 | 0 | 25* | -3 | -9
O=S1(=O)CC(N2CCN(c3ccccn3)CC2)CN1C1CCCCC1 (stereo unspecified) | . | -2 | . | . | . | .
CCOc1ccc(CCNC(=O)CCC(=O)N2CCOc3ccc(C)cc32)cc1OCC | -14* | -6 | 0 | i | 2 | 1
COc1ccc(C(=O)Nc2cc(C)on2)c(OC)c1 | i | 7 | 2 | i | -2 | -2
O=C(O)CSc1nnc(COc2ccccc2)n1-c1ccccc1 | i | 6 | -1 | i | -2 | 1
O=C(NCc1ccc(CNC(=O)c2ccco2)cc1)c1ccco1 | i | 0 | -4 | i | -4 | 5
CCc1cccc(NC(=S)N2CCC(c3ccccc3)C2)c1 (stereo unspecified) | -5.7* | -11 | 0 | i | -1 | 7
CCc1ccc(CNC(=O)CCC(=O)n2ncc3cc(C)ccc32)cc1 | -8.8* | 5 | -1 | i | -4 | -2
Clc1ccc(CSc2nnc(-c3c[nH]c4ccccc34)o2)cc1 | i | 2 | 8.6* | i | -3 | 9
CCOc1ccc(/C=C/C(=O)N(C)CC(=O)Nc2cccc(F)c2)cc1OCC | i | -7 | -2 | i | 0 | 9
C/C(=C\C(=O)c1ccc(Br)cc1)NCc1ccc(C)cc1 | i | 2 | 2 | 100* | -3 | 6
O=C1OC(c2ccccc2)(c2ccccc2)c2ccccc21 | i | -2 | 0 | . | . | -1
NC(=O)c1ccc(N2CCNC(=O)C2)c([N+](=O)[O-])c1 | i | 3 | 1 | i | 0 | 12
CCCCCCn1cc(CN2CC(N3CCN(C)CC3)CS2(=O)=O)nn1 (stereo unspecified) | . | 7 | . | . | . | .
CC1OC(CC(=O)O)CC2=C1C(=O)c1c(O)cccc1C2=O (stereo unspecified) | i | -12 | -3 | . | . | 40*
NC(=O)c1c(NC(=O)Cn2nc(C(=O)O)c3ccccc3c2=O)sc2c1CCC2 | i | 4 | 1 | i | 5 | 18
